Laboratory results from publication PMC2811258 (Biochemistry, 2009).
Values joined by “and” are separate entries in the source; they are usually repeats but may differ in a detail not shown here. Identical values can stand only once. “Also recorded” adds a separate entry of the source. Like-named read-outs stand apart in the source and are kept apart here.

Legend:
[1] = target: T1, TmCheA dimer (full-length T. maritima CheA) (Thermotoga maritima, UniProt Q56310); test: Competition binding between ATP and TNP-ATP for TmCheA binding sites; settings: 4 °C, Mg2+
T1 sequence (Q56310 1-671): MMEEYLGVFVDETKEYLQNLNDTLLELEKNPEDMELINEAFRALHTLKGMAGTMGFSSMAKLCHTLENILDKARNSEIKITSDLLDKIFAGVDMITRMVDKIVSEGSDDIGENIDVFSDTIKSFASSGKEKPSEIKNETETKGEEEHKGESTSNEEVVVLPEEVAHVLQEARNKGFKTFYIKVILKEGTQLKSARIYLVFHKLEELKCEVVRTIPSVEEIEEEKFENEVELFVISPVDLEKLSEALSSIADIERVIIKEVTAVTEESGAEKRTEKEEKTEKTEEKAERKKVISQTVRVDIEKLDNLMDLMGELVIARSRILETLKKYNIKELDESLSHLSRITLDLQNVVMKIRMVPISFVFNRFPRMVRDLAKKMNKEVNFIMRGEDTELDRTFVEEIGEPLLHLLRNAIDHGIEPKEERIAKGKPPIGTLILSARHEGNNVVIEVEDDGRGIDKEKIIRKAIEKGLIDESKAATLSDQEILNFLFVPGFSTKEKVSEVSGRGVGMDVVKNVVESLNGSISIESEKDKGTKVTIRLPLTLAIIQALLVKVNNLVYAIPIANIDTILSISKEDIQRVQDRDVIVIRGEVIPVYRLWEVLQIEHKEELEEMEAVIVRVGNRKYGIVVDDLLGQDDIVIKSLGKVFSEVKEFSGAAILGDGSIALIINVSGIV
In short: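 Competition titrations at 4 °C: TNP-ATP aliquots added to stirred full-length TmCheA (0.6 μM dimer) in TnM buffer (25 mM Tris, 0.5 mM EDTA, 10% glycerol, 25 mM NaCl, 50 mM K-glutamate, 20 mM MgCl2) containing 0, 2.34, 5.9, 11.9 or 23.4 mM ATP. Emission spectra (four-scan averages), background-corrected by mock titrations. At least two independent experiments averaged.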

TmP4 [2] = settings: read-out: Kd^ATP for TmP4; chromatographic approach; ref [2]; cited from earlier work
[3] = target: T2, TmP4 (isolated P4 domain of T. maritima CheA, monomer) (Thermotoga maritima, UniProt Q56310); test: Fluorescence-monitored TNP-ATP binding titrations with TmP4; settings: 4 °C, Mg2+; λex 520 nm, emission 530–600 nm
T2 sequence (Q56310 356-540): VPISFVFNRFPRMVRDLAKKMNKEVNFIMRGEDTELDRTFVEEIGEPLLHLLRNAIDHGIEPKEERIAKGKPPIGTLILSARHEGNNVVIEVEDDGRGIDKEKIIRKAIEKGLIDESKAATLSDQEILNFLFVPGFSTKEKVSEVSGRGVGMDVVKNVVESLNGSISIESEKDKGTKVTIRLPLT

[4] = target: T1, TmCheA dimer (full-length T. maritima CheA); assay type: binding; settings: 4 °C
TmP4 [5] = settings: read-out: Upper limit of Kd for the TmP4–TNP-ATP binding interaction; previous work; ref [2]; cited from earlier work
[6] = without versus with 20 mM MgCl2

| Structure (SMILES) | Kd2^ATP/Kd1^ATP (affinity difference between the two sites) [1] | Kd ([1]; read-out: Kd1^ATP (high-affinity site of TmCheA dimer), effect of competitor ATP on apparent Kd1^TNP) | Kd (TmP4 [2]) | IMFC (integrated molar fluorescence coefficient) of the TmP4 · TNP-ATP complex [3] | IMFC of T.AA.T complex ([4]; 20 mM MgCl2, 0.6 μM TmCheA dimer, two-site model) | IMFC of T.AA complex (IMFC site 1) ([4]; 20 mM MgCl2, TmCheA titrated with excess TNP nucleotide) | IMFC site 2 (second, low-affinity site) ([4]; Mg2+) | IMFC of T.AA complex from reverse stoichiometry titration ([4]; Mg2+, TmCheA added to 0.28 μM TNP-ATP) | IMFC of T.AA complex, absence of Mg2+ ([4]; no MgCl2, 20 mM Na2EDTA) | IMFC of T.AA.T complex, absence of Mg2+ ([4]; no MgCl2, 20 mM Na2EDTA) | Decrease of site 2 affinity in the absence of Mg2+ [4, 6] | Effect of Mg2+ removal on site 1 binding [4, 6] | Kd ([4]; Kd1^TNP (high-affinity site 1 of TmCheA dimer), Mg2+, forward and reverse titrations at low protein and ligand concentrations (0.002–0.003 μM)) | Kd ([4]; Kd1^TNP, titration of CheA with excess TNP-ATP, Mg2+, 0.003 μM TmCheA dimer, one-site binding model) | Kd ([4]; Kd1^TNP, titration of TNP-ATP with excess TmCheA, Mg2+, 0.002 μM TNP-ATP, one-site binding model) | Binding stoichiometry of high-affinity TNP-ATP binding to TmCheA dimer ([4]; reverse titration, 0.28 μM TNP-ATP, Mg2+) | Kd (TmP4 [5]) |
| --- | --- | --- | --- | --- | --- | --- | --- | --- | --- | --- | --- | --- | --- | --- | --- | --- | --- |
| Nc1ncnc2c1ncn2[C@@H]1O[C@H](COP(=O)(O)OP(=O)(O)OP(=O)(O)O)[C@@H](O)[C@H]1O [ATP] | ~10^3 fold | ~6000 nM and 6000 nM | 15000 nM | – | – | – | – | – | – | – | – | – | – | – | – | – | – |
| Nc1ncnc2c1ncn2[C@@H]1O[C@H](COP(=O)(O)OP(=O)(O)OP(=O)(O)O)[C@H]2OC3(O[C@H]21)C([N+](=O)[O-])=CC(=[N+]([O-])[O-])C=C3[N+](=O)[O-] (some centres unmarked) [TNP-ATP, 2′(3′)-O-(2,4,6-trinitrophenyl)adenosine 5′-triphosphate] | – | – | – | 1.9 × 10^6 cps/μM | 9.5 × 10^6 cps/μM | 2.0 × 10^6 cps/μM | 7.5 × 10^6 cps/μM | ~2× 10^6 cps/μM and 2.0 × 10^6 cps/μM | 2.4 × 10^6 cps/μM | 8.9 × 10^6 cps/μM | 5 fold | insensitive to the presence or absence of Mg^2+ | ~1.6 nM and 1.6 nM | 1.8 nM | 1.4 nM | each TmCheA dimer can bind one molecule of TNP-ATP with high affinity; also recorded: one TNP-ATP per CheA dimer | ≤ 10 nM |
